Source: ChEMBL document CHEMBL1126595, “Studies directed toward the design of orally active renin inhibitors. 2. Development of the efficacious, bioavailable renin inhibitor (2S)-2-benzyl-3- [[(1-methylpiperazin-4-yl)sulfonyl]propionyl]-3-thiazol-4-yl-L-alanine amide of (2S,3R,4S)-2-amino-1-cyclohexyl-3,4-dihydroxy-6-methylheptane …” (J Med Chem, 1993)
In brackets after ≈: the same amount, converted by molar mass. Values belong to the compound of their own block, whether it stands above or below them.

Tests used:
[1] = Bioavailability in the portal circulation after 10 minutes was determined after intraduodenal dose of 10 mg/kg in rat by HPLC method; type: ADME, organism-based; details: plasma (portal circulation), read-out: Plasma level
How it was run: (§1)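 Screening model in anesthetized rats given 10 mg/kg intraduodenally. Formulation was ethanol stock with 110 mol % HCl, diluted with aqueous hydroxypropyl methylcellulose to 25% ethanol. Systemic and portal blood drawn at 10 and 30 min in the same animals. Drug level (ng/mL) measured by HPLC or renin inhibition assay. Mean ± SEM, n = 3 unless noted.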

[2] = Bioavailability in the systemic circulation after 30 minutes was determined after intraduodenal dose of 10 mg/kg in rat by HPLC method; type: ADME, organism-based; details: plasma (systemic circulation), read-out: Plasma level; how it was run: as §1
[3] = Bioavailability in the portal circulation after 30 minutes was determined after intraduodenal dose of 10 mg/kg in rat by HPLC method; type: ADME, organism-based; details: plasma (portal circulation), read-out: Plasma level; how it was run: as §1
[4] = Bioavailability in the systemic circulation after 10 minutes was determined after intraduodenal dose of 10 mg/kg in rat by HPLC method; type: ADME, organism-based; details: plasma (systemic circulation), read-out: Plasma level; how it was run: as §1
[5] = molecular target: T1, Renin (Homo sapiens, UniProt P00797); test: Inhibitory concentration against human plasma renin at pH 7.4; type: cell-free
T1 sequence (P00797 whole entry): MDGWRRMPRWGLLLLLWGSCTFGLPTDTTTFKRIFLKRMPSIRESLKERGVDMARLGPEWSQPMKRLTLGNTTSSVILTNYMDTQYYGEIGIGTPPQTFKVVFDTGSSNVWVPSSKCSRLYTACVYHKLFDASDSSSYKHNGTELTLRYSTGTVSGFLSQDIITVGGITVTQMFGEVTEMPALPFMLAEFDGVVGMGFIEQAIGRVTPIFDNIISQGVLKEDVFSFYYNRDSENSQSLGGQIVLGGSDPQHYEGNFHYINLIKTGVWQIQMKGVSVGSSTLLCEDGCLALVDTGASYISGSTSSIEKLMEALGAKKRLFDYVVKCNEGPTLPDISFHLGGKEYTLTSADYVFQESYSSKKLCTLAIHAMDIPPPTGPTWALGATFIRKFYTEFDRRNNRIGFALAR

[6] = Partition coefficient in octanol/water phase at pH 7.4; type: physicochemical
How it was run: (§2)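 log P measured by octanol/water partition at pH 7.4.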

[7] = Peak concentration was determined in portal circulation after intraduodenal dose of 10 mg/kg in monkey; type: ADME, organism-based; parameters: dose 10 mg/kg, route intraduodenal; details: simiiformes, in vivo, read-out: Activity
How it was run: (§3)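 Anesthetized, salt-depleted cynomolgus monkeys dosed intraduodenally at 10 mg/kg in HCl salt/ethanol–hydroxypropyl methylcellulose vehicle (25% ethanol). Systemic and portal plasma drug levels measured by renin inhibition assay. AUC in ng h/mL. Bioavailability compared against an iv dose of 0.3 mg/kg or 1.0 mg/kg, the latter taken from earlier work. Mean ± SEM.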

[8] = Partition coefficient in the octanol/water phase at pH 7.4; type: physicochemical; how it was run: as §2
[9] = Bioavailability was determined after intraduodenal dose of 10 mg/kg in monkey (compared to 0.3 mg/kg intravenous dose); type: ADME, organism-based; details: simiiformes, in vivo, read-out: Bioavailabiility; how it was run: as §3
[10] = Integrated area under the plasma drug level-time curve was determined in systemic circulation after intraduodenal dose of 10 mg/kg in monkey; type: ADME, organism-based; parameters: dose 10 mg/kg, route intraduodenal; details: simiiformes; how it was run: as §3
[11] = Hypotension peak is percentage change from predose baseline pressure observed after intraduodenal dose of 10 mg/kg in monkey; type: ADME, organism-based; parameters: dose 10 mg/kg, route intraduodenal; details: simiiformes, in vivo, other
How it was run: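 Anesthetized, salt-depleted cynomolgus monkeys given 10 mg/kg intraduodenally. Mean arterial pressure followed for up to 5 h. Peak fall expressed as % change from predose baseline. Difference from baseline significant if P < 0.05. Mean ± SEM.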

[12] = Peak concentration was determined in systemic circulation after intraduodenal dose of 10 mg/kg in monkey; type: ADME, organism-based; parameters: dose 10 mg/kg, route intraduodenal; details: simiiformes, in vivo, read-out: Activity; how it was run: as §3
[13] = Integrated area under the plasma drug level-time curve was determined in portal circulation after intraduodenal dose of 10 mg/kg in monkey; type: ADME, organism-based; parameters: dose 10 mg/kg, route intraduodenal; details: simiiformes; how it was run: as §3
[14] = molecular target: T2, Renin (Rattus norvegicus, UniProt P08424); test: In vitro inhibitory concentration against rat plasma renin at pH 7.4; type: cell-free
T2 sequence (P08424 whole entry): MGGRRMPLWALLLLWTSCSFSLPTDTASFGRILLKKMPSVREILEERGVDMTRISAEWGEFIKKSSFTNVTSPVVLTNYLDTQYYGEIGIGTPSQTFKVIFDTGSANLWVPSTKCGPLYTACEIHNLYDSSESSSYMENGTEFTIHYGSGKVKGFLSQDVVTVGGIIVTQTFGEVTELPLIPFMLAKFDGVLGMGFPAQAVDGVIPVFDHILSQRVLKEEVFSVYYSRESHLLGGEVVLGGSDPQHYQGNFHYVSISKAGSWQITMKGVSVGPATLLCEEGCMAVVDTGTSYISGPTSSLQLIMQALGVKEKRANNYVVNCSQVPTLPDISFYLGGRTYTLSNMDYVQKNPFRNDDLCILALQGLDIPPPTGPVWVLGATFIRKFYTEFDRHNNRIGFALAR

[15] = Bioavailability in the portal circulation after 10 minutes was determined after intraduodenal dose of 10 mg/kg in rat by renin inhibition assay; type: ADME, organism-based; details: plasma (portal circulation), read-out: Plasma level; how it was run: as §1
[16] = Integrated area under the plasma drug level-time curve was determined in systemic circulation after intraduodenal dose of 10 mg/kg in monkey determined by renin inhibition assay; type: ADME, organism-based; parameters: dose 10 mg/kg, route intraduodenal; details: simiiformes; how it was run: as §3
[17] = Bioavailability in the systemic circulation after 10 minutes was determined after intraduodenal dose of 10 mg/kg in rat by renin inhibition assay; type: ADME, organism-based; details: plasma (systemic circulation), read-out: Plasma level; how it was run: as §1
[18] = In vitro inhibitory concentration against monkey plasma renin at pH 7.4
[19] = Peak concentration was determined in systemic circulation after intraduodenal dose of 10 mg/kg in ferret, determined by renin inhibition assay; type: ADME, organism-based, Mustela putorius furo; parameters: dose 10 mg/kg, route intraduodenal; details: in vivo, read-out: Activity
How it was run: (§4)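 Intraduodenal 10 mg/kg to anesthetized rats or ferrets. Compound dissolved in ethanol with 110 mol % HCl, then diluted in aqueous hydroxypropyl methylcellulose to 25% ethanol (10 mg/mL). Plasma sampled id rat 15, 30, 60, 120 min; id ferret 5, 15, 30, 60, 120, 180 min. Drug measured by renin inhibition assay or HPLC. AUC in ng h/mL. Bioavailability is relative to iv 1.0 mg/kg (rat) or 0.3 mg/kg (ferret).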

[20] = Bioavailability was determined after intraduodenal dose of 10 mg/kg in monkey (compared to 0.3 mg/kg intravenous dose), determined by renin inhibition assay; type: ADME, organism-based; details: simiiformes, in vivo, read-out: Bioavailabiility; how it was run: as §3
[21] = Bioavailability in the portal circulation after 30 minutes was determined after intraduodenal dose of 10 mg/kg in rat by renin inhibition assay; type: ADME, organism-based; details: plasma (portal circulation), read-out: Plasma level; how it was run: as §1
[22] = Peak concentration was determined in systemic circulation after intraduodenal dose of 10 mg/kg in monkey, determined by renin inhibition assay; type: ADME, organism-based; parameters: dose 10 mg/kg, route intraduodenal; details: simiiformes, in vivo, read-out: Activity; how it was run: as §3
[23] = Solubility at pH 7.4; type: physicochemical; details: buffer
[24] = molecular target: T1, Renin; test: In vitro inhibitory concentration against human plasma renin at pH 7.4; type: cell-free
[25] = Bioavailability was determined after intraduodenal dose of 10 mg/kg in ferret, determined by renin inhibition assay; type: ADME, organism-based, Mustela putorius furo; details: in vivo, read-out: Bioavailabiility; how it was run: as §4
[26] = molecular target: Renin (Canis lupus familiaris); test: In vitro inhibitory concentration against dog plasma renin at pH 7.4
[27] = Integrated area under the plasma drug level-time curve was determined in systemic circulation after intraduodenal dose of 10 mg/kg in ferret, determined by renin inhibition assay; type: ADME, organism-based, Mustela putorius furo; parameters: dose 10 mg/kg, route intraduodenal; how it was run: as §4
[28] = Bioavailability in the systemic circulation after 30 minutes was determined after intraduodenal dose of 10 mg/kg in rat by renin inhibition assay; type: ADME, organism-based; details: plasma (systemic circulation), read-out: Plasma level; how it was run: as §1
[29] = Integrated area under the plasma drug level-time curve was determined in systemic circulation after intraduodenal dose of 10 mg/kg in rat, determined by renin inhibition assay; type: ADME, organism-based; parameters: dose 10 mg/kg, route intraduodenal; how it was run: as §4
[30] = Peak concentration was determined in systemic circulation after intraduodenal dose of 10 mg/kg in rat, determined by renin inhibition assay; type: ADME, organism-based; parameters: dose 10 mg/kg, route intraduodenal; details: in vivo, read-out: Activity; how it was run: as §4
[31] = Bioavailability was determined after intraduodenal dose of 10 mg/kg in rat, determined by renin inhibition assay; type: ADME, organism-based; details: in vivo, read-out: Bioavailabiility; how it was run: as §4

- concentration at 10 min [1]: 580 ng/mL
- concentration at 0.5 h [2]: 47 ng/mL
- concentration at 0.5 h [3]: 270 ng/mL
- concentration at 10 min [4]: 93 ng/mL
- IC50 [5]: 8.1 nM
- logD [6]: 2.83
SMILES: CC(C)C[C@H](O)[C@H](O)[C@H](CC1CCCCC1)NC(=O)[C@H](Cc1cscn1)NC(=O)[C@@H](CC(=O)N(C)CCCN(C)C)Cc1ccccc1

- Cmax [7]: 550 ng/mL
- logD [8]: 3.61
- bioavailability [9]: 1.8%
- AUC [10]: 110 ng·h/mL
- Change [11]: 23%
- Cmax [12]: 72 ng/mL
- AUC [13]: 530 ng·h/mL
- IC50 [5]: 4 nM
SMILES: CC(C)C[C@H](O)[C@H](O)[C@H](CC1CCCCC1)NC(=O)[C@H](Cc1cscn1)NC(=O)[C@H](Cc1ccccc1)CS(=O)(=O)C1CCN(C)CC1

- IC50 [14]: > 10000 nM
- Cmax [7]: 1200 ng/mL
- concentration at 10 min [15]: 550 ng/mL
- AUC [16]: 260 ng·h/mL
- logD [8]: 4.22
- concentration at 10 min [17]: 220 ng/mL
- IC50 [18]: 0.76 nM
- Cmax [19]: 510 ng/mL
- bioavailability [20]: 3.1%
- concentration at 0.5 h [21]: 560 ng/mL
- Cmax [22]: 70 ng/mL
- solubility [23]: 13 µg/mL (≈ 18.4 µM)
- IC50 [24]: 2.6 nM
- bioavailability [25]: 68%
- IC50 [26]: 33 nM
- AUC [27]: 1100 ng·h/mL
- Change [11]: 28%
- concentration at 0.5 h [28]: 230 ng/mL
- AUC [29]: 1300 ng·h/mL
- AUC [13]: 3400 ng·h/mL
- Cmax [30]: 980 ng/mL
- bioavailability [31]: 27%
SMILES: CC(C)C[C@H](O)[C@H](O)[C@H](CC1CCCCC1)NC(=O)[C@H](Cc1cscn1)NC(=O)[C@@H](CC(=O)N(C)CCc1ccccn1)Cc1ccccc1
